The list is not random: actives were taken first. Their share in the collection is about 2%.
T cruzi inh = inhibitors of intracellular T. cruzi growth, primary screen, luminescence, NIH3T3 host cells. T. cruzi beta-gal in NIH3T3, 90 h. inhibition, % (test concentration not listed). 300,000 compounds, 1.4% hits. AID 1885, 2009;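 active means mean inhibition across valid replicates above about 55%, limit read from the data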;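 further: signal also drops with host cell toxicity which is not excluded here; 0% = plate median of DMSO wells and 100% = zero luminescence signal; higher percent means less beta-gal luminescence so fewer parasites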
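assay system = mouse NIH/3T3 fibroblasts infected with β-gal-expressing T. cruzi Tulahuen C4 | input = 5,000 NIH/3T3 host cells per well | buffer or medium = DMEM plus 2% FBS | timing = 3 h host attachment, then at least 90 h co-culture | measured by = GalScreen luminescence, 60 min | evaluation = luminescence reflecting intracellular parasite burden, expressed as percent inhibition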
HIF activator = HIF pathway transcriptional activators, primary screen, cell-based, U2OS HRE-luciferase, luminescence; activation, % at 7.5 µM (by protocol); U2OS HRE-luciferase reporter; normalized: DMSO 0%, desferrioxamine 100%; 300,000 compounds, 0.32% hits;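 active means mean activation of at least 10% of the iron chelator positive control signal, with at least half of replicates also reaching 10%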
AI-2 QS modul = Vibrio harveyi AI-2 quorum sensing modulators, primary screen, JMH597 strain, luminescence/OD600 ratio. 300,000 compounds, 0.4% hits. Vibrio harveyi JMH597 AI-2 luminescence/OD600 ratio, 9 h; hits give low values; strain lacks LuxN and CqsS sensors; 0 = neutral-control median. activity change, % at 7.5 µM; in the data active means activity change below about -75%, passing the limit was not always enough;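 further: luminescence divided by OD600 gain over 9 h not by final OD600 alone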
ARNT TACC3 PPI = disruptors of ARNT/TACC3 protein interaction, primary screen, biochemical, AlphaScreen, single concentration; AID 623870, 2012; inhibition, % at 9.99 µM; 390,000 compounds, 0.66% hits; AlphaScreen His-ARNT PAS-B/GST-TACC3 binding, luminescence; TACC3 fragment carries E629A point mutation; Transforming acidic coiled-coil-containing protein 3 (Homo sapiens), Q9Y6A5;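 active means mean inhibition of replicates at least 50% and at least half of replicates each reaching 50%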;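 further: 0% = complete ARNT plus TACC3 wells and 100% = ARNT alone without TACC3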
Starred values were filed as active, the others as inactive.

What do the screens show for `CNC(=O)COC(=O)c1ccccc1C(=O)c1ccc(Cl)c([N+](=O)[O-])c1`?
T cruzi inh: 30; HIF activator: -8; AI-2 QS modul: 41; ARNT TACC3 PPI: 4

What do the screens show for `Cc1ccc(-n2nc(C(=O)NCc3ccco3)c3c4ccccc4n(C)c3c2=O)cc1`?
T cruzi inh: 12; HIF activator: 0; AI-2 QS modul: -12; ARNT TACC3 PPI: -3

How did CNC(=S)N/N=C/c1cc(Br)cc(Br)c1O do in these assays?
T cruzi inh: -13; HIF activator: 0; AI-2 QS modul: 11; ARNT TACC3 PPI: 48*

How did CCOc1cc(N2CCOCC2)c(OCC)cc1NC(=O)[C@H](C)N1C(=O)C2CC=CCC2C1=O (stereo not given in full) do in these assays?
T cruzi inh: 9; HIF activator: 0; AI-2 QS modul: 12; ARNT TACC3 PPI: -1

What do the screens show for `O=S(=O)(N1CCCCC1)N1CCN(CC(O)COc2ccc3cc(Br)ccc3c2)CC1` (stereo not given)?
T cruzi inh: 55*; HIF activator: 0; AI-2 QS modul: 9; ARNT TACC3 PPI: -4

How did O=C(Cc1c(Cl)cccc1Cl)Nc1ccc(S(=O)(=O)Nc2ncccn2)cc1 do in these assays?
T cruzi inh: -4; HIF activator: -5; AI-2 QS modul: 15; ARNT TACC3 PPI: 2

Results for CCN1CCN(c2oc(COc3ccc(-c4ccccc4)cc3)nc2C#N)CC1 ?
T cruzi inh: 61*; HIF activator: 1; AI-2 QS modul: -8; ARNT TACC3 PPI: 19

How did Cc1ccc(S(=O)(=O)Nc2ccc3c(c2)C(=O)N([C@H](C)CO)C[C@H](C)[C@H](CN(C)C(=O)NC2CCCCC2)OCCCC[C@@H](C)O3)cc1 do in these assays?
ARNT TACC3 PPI: 5

Results for CCC(=O)NNc1nc2c(C)cc(C)cc2s1 ?
T cruzi inh: -17; HIF activator: 0; AI-2 QS modul: 34; ARNT TACC3 PPI: -5

How did CO[C@@H](CN(C)S(=O)(=O)c1cccc(Cl)c1)[C@H](C)CN(C(=O)Nc1ccccc1F)[C@@H](C)CO do in these assays?
ARNT TACC3 PPI: 3

What do the screens show for `C[C@H]1CN([C@@H](C)CO)C(=O)c2cc(NC(=O)Cc3cn(C)c4ccccc34)ccc2O[C@@H]1CN(C)S(=O)(=O)c1cccs1`?
ARNT TACC3 PPI: 3

Results for Cc1ccc2nc(N(CCCN(C)C)C(=O)CN3C(=O)c4ccccc4C3=O)sc2c1 ?
T cruzi inh: 61*; HIF activator: -2; AI-2 QS modul: 14; ARNT TACC3 PPI: 9

How did CCOc1cc(CNCCc2ccc(S(N)(=O)=O)cc2)cc(Cl)c1OCc1ccccc1 do in these assays?
T cruzi inh: 58*; HIF activator: -1; AI-2 QS modul: 40; ARNT TACC3 PPI: 5

What do the screens show for `CCOc1ccc(CN2CCCC(N3CCN(c4ccc(OC)cc4)CC3)C2)cc1` (stereo not given)?
T cruzi inh: 59*; HIF activator: 1; AI-2 QS modul: 12; ARNT TACC3 PPI: 3

How did CO[C@@H]1CN(C)C(=O)c2cc(NC(=O)c3ccccc3F)ccc2OC[C@H](C)N(C)C[C@H]1C do in these assays?
ARNT TACC3 PPI: -8

Results for O=C(Nc1ccccc1)C1=C(c2ccccc2)S(=O)(=O)CCS1(=O)=O ?
T cruzi inh: 69*; HIF activator: -8; AI-2 QS modul: inconclusive; ARNT TACC3 PPI: -1

Results for COc1ccc(NC(=O)N(C)C[C@@H]2OCCCC[C@@H](C)Oc3ccc(NC(=O)NC4CCCCC4)cc3C(=O)N([C@@H](C)CO)C[C@@H]2C)cc1 ?
ARNT TACC3 PPI: -5

How did C[C@@H]1CN([C@H](C)CO)C(=O)Cc2cc(NC(=O)NC3CCCCC3)ccc2O[C@H]1CN(C)Cc1ccc(C(=O)O)cc1 do in these assays?
ARNT TACC3 PPI: -7

What do the screens show for `COc1ccc(CCN(C)CC(=O)Nc2c(C)cc(C)cc2C)cc1OC`?
T cruzi inh: 61*; HIF activator: 0; AI-2 QS modul: 10; ARNT TACC3 PPI: 24

Results for COc1ccc(C(=O)CSc2nnc(CNC(=O)c3ccc(S(=O)(=O)N(C)C)cc3)o2)cc1 ?
T cruzi inh: -7; HIF activator: 0; AI-2 QS modul: 2; ARNT TACC3 PPI: -3

Results for CCc1cccc(N=c2c([N+](=O)[O-])nn(-c3ccc(Cl)cc3)n2O)c1 ?
T cruzi inh: 51; HIF activator: 0; AI-2 QS modul: 110; ARNT TACC3 PPI: 7

Results for CC(C)OC(=O)CSc1nnc(-c2ccccn2)n1N ?
T cruzi inh: 9; HIF activator: 0; AI-2 QS modul: -11

How did O=[N+]([O-])c1nn(-c2ccc3c(c2)OCCO3)n(O)c1=NCCC1=CCCCC1 do in these assays?
T cruzi inh: 94*; HIF activator: 3; AI-2 QS modul: 29; ARNT TACC3 PPI: -1

Results for c1ccc(COc2ccc(OCCN3CCCC3)cc2)cc1 ?
T cruzi inh: 55*; HIF activator: 3; AI-2 QS modul: 10; ARNT TACC3 PPI: 20

Results for COc1ccc(NC(=O)N(C)C[C@H]2Oc3ccc(NC(=O)Nc4cccc5ccccc45)cc3C(=O)N([C@H](C)CO)C[C@H]2C)cc1 ?
ARNT TACC3 PPI: -2

Results for C/C(=N\OCc1nc2ccccc2c(=O)n1/N=C/c1cc(C)cc([N+](=O)[O-])c1O)c1ccccc1 ?
T cruzi inh: 46; HIF activator: 9.6*; AI-2 QS modul: 60; ARNT TACC3 PPI: -5

How did O=S(=O)(NCC(c1cccnc1)N1CCN(c2ccc(F)cc2)CC1)c1cc(F)ccc1F (stereo not given) do in these assays?
T cruzi inh: 58*; HIF activator: 0; AI-2 QS modul: 3; ARNT TACC3 PPI: 4

Results for COC(=O)c1cc(C)nc2c1C(=O)C(=O)C=C2N1CCOCC1 ?
T cruzi inh: 67*; HIF activator: -2; AI-2 QS modul: 17

How did CN(C)NC(=S)Nc1ccc2nc(-c3ccccn3)c(-c3ccccn3)nc2c1 do in these assays?
T cruzi inh: 4; HIF activator: 0; AI-2 QS modul: 11; ARNT TACC3 PPI: 73*

What do the screens show for `CC1CCN(CCCCOc2ccc([N+](=O)[O-])cc2)CC1`?
T cruzi inh: 20; HIF activator: 0; AI-2 QS modul: 2; ARNT TACC3 PPI: 1

How did O=[N+]([O-])c1ccc(O)c(/C=N/n2c(CO)nc3ccccc32)c1 do in these assays?
T cruzi inh: -15; HIF activator: 2; AI-2 QS modul: 9; ARNT TACC3 PPI: -4

How did CCOC(=O)C1=C(C)NC(C)=C(C(=O)OCC)C1C(=O)OCC(=O)N(C)C1CCS(=O)(=O)C1 (stereo not given) do in these assays?
T cruzi inh: 1; HIF activator: 13*; AI-2 QS modul: -5; ARNT TACC3 PPI: -4

How did Cn1cccc1/C=C1\SC(=S)N(Nc2ccccc2)C1=O do in these assays?
T cruzi inh: 64*; HIF activator: 1; AI-2 QS modul: 7; ARNT TACC3 PPI: 14

What do the screens show for `Cc1ccc(S(=O)(=O)N(C)C[C@H]2Oc3ccc(NS(=O)(=O)c4cccs4)cc3C(=O)N([C@@H](C)CO)C[C@@H]2C)cc1`?
ARNT TACC3 PPI: -13

Results for O=S(=O)(Nc1ccc(Nc2ccccc2)cc1)c1ccc(F)cc1 ?
T cruzi inh: 13; HIF activator: 0; AI-2 QS modul: -95*; ARNT TACC3 PPI: 1

Compound activity deposited in PubChem BioAssay by Broad Institute.
